Marks after values point to notes of the source that are not given here.
Tests used:
healthy subjects [1] = assay: Safety: treatment-emergent adverse events; assay type: in vivo, human; details: single s.c. dose 0.2 U/kg; for Headache, number of subjects / Headache, percentage of subjects / Hypoglycaemia, events (one subject each) / Injection site erythema, number of subjects / Injection site erythema, percentage of subjects / Nasopharyngitis, number of subjects / Nasopharyngitis, percentage of subjects: TEAE
Summary of the method: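 In a randomized three-period crossover with washouts, each subject received a single 0.2 U/kg s.c. dose per period. Treatment-emergent adverse events were recorded per treatment and graded mild, moderate or severe. They were summarised descriptively by visit/treatment as subject counts, percentages and event numbers.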

[2] = assay type: in vivo, human
Summary of the method: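 Healthy volunteers in a randomized crossover each received a single 0.2 U/kg s.c. dose per period. Plasma was sampled predose and from 5 to 720 min postdose. Insulin aspart, with 15N-labelled internal standard, was captured on anti-insulin antibody magnetic beads and measured by UPLC-MS/MS (range 100-8000 pg/mL). AUC ratios and CIs came from Fieller's theorem. Time endpoints were summarised descriptively by treatment.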

healthy subjects [3] = assay: Pharmacodynamics: automated euglycaemic glucose clamp; assay type: in vivo, human; details: Ref‐InsAsp‐US vs. Ref‐InsAsp‐EU (N = 65); two-sided 90% CI; Fieller's theorem
Summary of the method: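 Healthy adults aged 18-65 with BMI 18.5-29.0 kg/m2 and fasting glucose ≤5.5 mmol/L. Randomized crossover: single 0.2 U/kg s.c. dose per period, 12- to 16-day washout. Before dosing, variable i.v. human insulin brought blood glucose to the 81 mg/dL target. Glucose infusion was then adjusted automatically over a 12 h clamp, GIR logged every minute. Partial-AUC ratios with CIs came from Fieller's theorem.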

[4] = Ref‐InsAsp‐US vs. Ref‐InsAsp‐EU (N = 66), two-sided 90% CI, Fieller's theorem
[5] = healthy subjects, single s.c. dose 0.2 U/kg, plasma, arithmetic mean (SD)

Substance | Headache, number of subjects (healthy subjects [1]) | Headache, percentage of subjects (healthy subjects [1]) [%] | Hypoglycaemia, events (one subject each) (healthy subjects [1]) | Injection site erythema, number of subjects (healthy subjects [1]) | Injection site erythema, percentage of subjects (healthy subjects [1]) [%] | Nasopharyngitis, number of subjects (healthy subjects [1]) | Nasopharyngitis, percentage of subjects (healthy subjects [1]) [%] | Number of TEAE events (healthy subjects [1]) [events] | Subjects with at least one TEAE, percentage (healthy subjects [1]) [%] | AUC0‐6h LS‐mean ratio [2, 4] | AUC6‐12h LS‐mean ratio [2, 4] | t50%‐late (time to half‐maximum after Cmax) [2, 5] | tmax (time to maximum observed insulin aspart concentration) [2, 5] | λz (terminal elimination rate constant) [2, 5] | AUCGIR,0‐4h LS‐mean ratio (healthy subjects [3]) | AUCGIR,0‐6h LS‐mean ratio (healthy subjects [3]) | AUCGIR,6h‐last LS‐mean ratio (healthy subjects [3]) | Subjects with at least one treatment‐emergent adverse event (TEAE), number (healthy subjects [1]) [subjects] | t50%‐early (time to half‐maximum before Cmax) [2, 5]
MYL‐1601D: rapid‐acting human insulin analogue, biosimilar insulin aspart 100 U/mL, produced by recombinant DNA technology utilizing Pichia pastoris (Mylan) | four | 5.7 | one | two | 2.9 | three | 4.3 | 18 | 15.7 | – | – | – | – | – | – | – | – | – | –
Insulin aspart [Ref‐InsAsp‐US] | five | 7.2 | one | one | 1.4 | none | – | 12 | 15.9 | 99.71 (97.90; 101.52) % | 107.18 (83.81; 137.45) % | 3.13 (0.86) h | 1.11 (0.45) h | 0.82 (0.27) /h | 94.11 (90.37; 97.99) ^b % | 94.81 (91.46; 98.27) ^b % | 101.05 (95.75; 106.64) ^b % | 11 | –
Insulin aspart [Ref‐InsAsp‐EU] | eight | 11.9 | – | one | 1.5 | two | 3.0 | 13 | 19.4 | – | – | 3.1 (0.84) h | 1.10 (0.53) h | 0.86 (0.28) /h | – | – | – | 13 | 0.45 (0.12) h

— paper PMC9292719 (Diabetes, Obesity & Metabolism, 2021)
